Where a name gives a salt, the structure may show the parent alone. Activity calls are given as the source filed them. The calls are words filed in the database; no cut-off is given here.
Legend:
[1] = system: K562; experiment: Induction of apoptosis in human K562 cells assessed as upregulation of caspase7 protein expression at 10 uM after 24 hrs by Western blot analysis; type: functional, cell-based
How it was run: (§1)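 K562 cells treated 24 h with compound at 10 (micro)M; lysed in ice-cold RIPA with protease/phosphatase inhibitors, centrifuged 12,000 rpm 10 min, protein by Bradford. 30 µg per lane on 12% SDS-PAGE, PVDF transfer, blocked 2 h RT in TBST with 5% blocking powder. Primary antibody 4 °C overnight, HRP secondary 1:2000 1 h RT; chemiluminescence; β-actin loading control; untreated cells as control.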

[2] = system: K562; experiment: Inhibition of NF-kappaB p65 in human K562 cells assessed as decrease of S473 phosphorylated Akt1 level at 10 uM after 24 hrs by Western blot analysis; type: cell-based; how it was run: as §1
[3] = system: K562; experiment: Cell cycle arrest in human K562 cells at G1 phase assessed as decrease in CDK4 protein level at 10 uM after 24 hrs by Western blot analysis relative to control; type: functional, cell-based; how it was run: as §1
[4] = system: K562; experiment: Inhibition of NF-kappaB p65 in human K562 cells assessed as down regulation of STAT3 protein level at 10 uM after 24 hrs by Western blot analysis; type: cell-based; how it was run: as §1
[5] = system: K562; experiment: Antiproliferative activity against human K562 cells assessed as reduction in incorporation of BrdU into cellular DNA at 10 uM after 24 hrs; type: functional, cell-based
How it was run: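 K562 cells seeded 15,000/well, grown 24 h, then labelled with BrdU 5 h at RT, then exposed to compound at final 10 (micro)M for 24 h. Detection by anti-BrdU, HRP secondary (1:2000) 30 min, TMB substrate 30 min at room temperature; optical density read at 450 nm.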

[6] = system: K562; experiment: Induction of apoptosis in human K562 cells assessed as upregulation of caspase3 protein expression at 10 uM after 24 hrs by Western blot analysis; type: functional, cell-based; how it was run: as §1
[7] = system: K562; experiment: Cell cycle arrest in human K562 cells at G1 phase assessed as decrease in cyclin D1 protein level at 10 uM after 24 hrs by Western blot analysis relative to control; type: functional, cell-based; how it was run: as §1
[8] = system: K562; experiment: Induction of apoptosis in human K562 cells assessed as DNA fragmentation at 10 uM after 24 hrs by TUNEL assay; type: functional, cell-based
How it was run: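 TUNEL on K562 cells after 24 h exposure at 10 (micro)M: TdT-mediated incorporation of fluorescein-dUTP at free 3'-OH ends of fragmented DNA, run per kit maker's protocol; green-stained cells scored as TUNEL-positive; untreated cells as staining control.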

[9] = system: K562; experiment: Induction of apoptosis in human K562 cells assessed as effect on TNFR1 protein expression at 10 uM after 24 hrs by Western blot analysis; type: functional, cell-based
[10] = system: MDA-MB-231; experiment: Cytotoxicity against human MDA-MB-231 cells after 24 hrs by MTT assay; type: functional, cell-based; details: MDA-MB-231, 24 h
[11] = system: K562; experiment: Cytotoxicity against human K562 cells after 24 hrs by MTT assay; type: functional, cell-based; details: K562, 24 h
[12] = system: MCF7; experiment: Cytotoxicity against human MCF7 cells after 24 hrs by MTT assay; type: functional, cell-based; details: MCF7, 24 h
[13] = system: K562; experiment: Inhibition of NF-kappaB p65 in human K562 cells at 10 uM after 24 hrs by Western blot analysis; type: cell-based; how it was run: as §1
[14] = system: K562; experiment: Antiproliferative activity against human K562 cells assessed as down regulation of c-myc protein expression at 10 uM after 24 hrs by Western blot analysis relative to control; type: functional, cell-based; how it was run: as §1

SMILES	Activity [1]	Activity [2]	Activity [3]	Activity [4]	Activity [5]	Activity [6]	Activity [7]	Activity [8]	Activity [9]	IC50 [10] [µM]	IC50 [11] [µM]	IC50 [12] [µM]	Activity [13]	Activity [14]
COc1ccc(S(=O)(=O)Nc2ccc(C)c(Nc3nccc(-c4cc(OC)c(OC)c(OC)c4)n3)c2)cc1OC	Active	Active	Active	Active	Active	Active	Active	Active	inactive	7.48	8.57	11.6		
Cc1ccc(NS(=O)(=O)c2cnc3ccccc3c2)cc1Nc1nccc(-c2cccnc2)n1	Active	Active	Active	Active	Active	Active	Active	Active	inactive	7.31	5.88	9.96	inactive	
Cc1ccc(NC(=O)c2ccc(CN3CCN(C)CC3)cc2)cc1Nc1nccc(-c2cccnc2)n1 [IMATINIB MESYLATE]										1.8	0.21	0.83		
COc1cc(-c2ccnc(Nc3cc(NS(=O)(=O)c4ccc(-c5ccccc5)cc4)ccc3C)n2)cc(OC)c1OC	Active	Active	Active	Active	Active	Active	Active	Active	inactive	6.93	5.6	9.33	Active	Active
Cc1ccc(NS(=O)(=O)c2ccc3ccccc3c2)cc1Nc1nccc(-c2cccnc2)n1										8.31	9.89	12		
Cc1ccc(NS(=O)(=O)c2ccc(-c3ccccc3)cc2)cc1Nc1nccc(-c2cccnc2)n1										8	9.49	11.9		
COc1cc(-c2ccnc(Nc3cc(NS(=O)(=O)c4ccc5ccccc5c4)ccc3C)n2)cc(OC)c1OC										7.55	9.81	11.6		
Cc1ccc(NS(=O)(=O)c2ccc(Cl)cc2)cc1Nc1nccc(-c2cccnc2)n1										7.79	10.2	11.8		
COc1ccc(S(=O)(=O)Nc2ccc(C)c(Nc3nccc(-c4cc(OC)c(OC)c(OC)c4)n3)c2)cc1										6.86	9.12	12.3		

Source: ChEMBL document CHEMBL1914378, “Synthesis and apoptosis inducing ability of new anilino substituted pyrimidine sulfonamides as potential anticancer agents” (Eur J Med Chem, 2011)
